# High-throughput results as filed in PubChem.
# Sampled rows, rich in hits. Any-hit rate of the full collection: about 2.2%.
# IEC-6 tox: kills IEC-6 intestinal cells in KLF5 counter-screen | IEC-6 cytotoxicity, luminescence viability | inhibition, % at 5 µM | 290,000 tested, 0.78% active; in the data active means inhibition above about 22%;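 further: 0% = plate median of test compound wells and 100% = cytotoxic reference compound wells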
# APP transl inh: APP translation inhibition | inhibition, % at 2 µM | SH-SY5Y APP 5'UTR-luciferase reporter, luminescence | 190,000 tested, 0.82% active;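 active means inhibition above a set limit, derived from the sample mean plus 3 SD, cut at about 45% in these data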
# Ba/F3 V617F tox: lowers viability of Ba/F3 cells expressing EpoR and JAK2V617F | ATP luminescence | inhibition, % at 5.6 µM | 220,000 tested, 1.1% active | AID 1446;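 active means inhibition above the campaign mean plus 3 SD over all tested compounds, cut at about 24% in these data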;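 further: cytokine-independent growth of Ba/F3 cells driven by EpoR plus mutant JAK2; 0% = DMSO-treated cells and 100% = JAK inhibitor I control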
# BaF3 tox: parental Ba/F3 viability inhibition as JAK2V617F counter-screen. CellTiter-Glo ATP luminescence. inhibition, % at 5.6 µM. 220,000 tested, 1.1% active;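 active means inhibition above a per-campaign cutoff, the mean inhibition of all tested compounds plus 3 SD, cut at about 27% in these data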;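 further: 0% = DMSO wells and 100% = JAK Inhibitor I control wells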
# bCat nuc transl: beta-catenin nuclear translocation modulation; HeLa beta-catenin nuclear translocation, immunofluorescence imaging; 190,000 tested, 0.3% active; nuclear translocation activity, % at 5 µM;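 active means nuclear translocation activity above 50% at 5 µM, with a well cell count of 50 or more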;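 further: per-cell ratio of nuclear to cytoplasmic median beta-catenin stain intensity; plate controls were DMSO negative control for no effect and GSK-3 inhibitor IX positive control for full effect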
#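 System: Human HeLa cells, endogenous beta-catenin | Compound dosing: 5 µM primary, 0.02–20 µM confirmation | Timing: 24 h compound exposure at 37°C, 5% CO2 | Measured by: Fluorescence imaging of beta-catenin antibody stain plus DAPI | Read-out basis: % activation of per-cell nuclear versus cytoplasmic median beta-catenin signal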
# MT stabilizer: microtubule stabilizers in HeLa cells. 200,000 tested, 0.83% active. % tubulin-high responders, % at 10 µM. HeLa tubulin immunostaining HCS, 24 h; share of cells brighter than vehicle mean+2SD;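 active means plate Z-score above 3 for both tubulin-high and condensed-nucleus cell shares, with cell loss under 80%, at 10 µM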;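 further: anti alpha tubulin signal scored within the nucleus-defined area of each cell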
# * = called active by the depositor; . = not tested or not shown.
SMILES,IEC-6 tox,APP transl inh,Ba/F3 V617F tox,BaF3 tox,bCat nuc transl,MT stabilizer
CCOc1cc(/C=N/n2nnnc2N)ccc1OCc1c(C)no[n+]1[O-],11,9,2,97*,1,2
CCc1cccc(NS(=O)(=O)c2csc(C(N)=O)c2)c1,0,.,.,.,.,.
Cc1cccc(OCC(O)Cn2c(=N)n(CCN3CCCCC3)c3ccccc32)c1 (centres undefined),6,-2,25*,55*,-1,9
Cc1ccc2nc(NC(=O)C3CCN(S(=O)(=O)c4cc([N+](=O)[O-])ccc4Cl)CC3)sc2c1,2,9,37*,38*,.,5
CSCCC(=O)N1CCCC(N(C)CCc2ccccc2)C1 (centres undefined),6,.,.,.,.,.
Cc1ccc(S(=O)(=O)Nc2ccc3nc(C)sc3c2)cc1,5,13,34*,39*,-3,4
COc1ccc(C2(O)CN(c3ccc(C)cc3)C3=[N+]2CCCC3)cc1 (centres undefined),-4,2,17,34*,0,2
COc1ccc(CNC(=O)[C@H](CCSC)NC(=O)N2CCn3c2nc2ccccc23)cc1,-2,.,.,.,.,.
CCOC(=O)Nc1ccc(S(=O)(=O)N2CCC(C)CC2)cc1,1,-12,1,4,3,18*
Cc1ccc(-c2cn(-c3ccc(SC(F)F)cc3)c3[n+]2CCC3)cc1,3,-9,67*,66*,2,2
Cc1ccc2[nH]c(=O)c(CN(Cc3ccco3)C(=O)c3ccncc3)cc2c1,-3,10,0,7,-3,14*
O=S(=O)(c1ccc(-c2cnc(C3CC3)o2)cc1)N1CCN(c2ccccc2)CC1,-7,.,.,.,.,.
O=S(=O)(NCc1ccccc1)c1ccc(-c2cnc(C3CC3)o2)cc1,18,.,.,.,.,.
CN(CC1CCCN(CCc2ccc(F)cc2)C1)C(=O)CCC(N)=O (centres undefined),2,.,.,.,.,.
CCc1ccc(C2=CC(c3cc(Br)ccc3F)n3ncnc3N2)cc1 (centres undefined),1,27,-4,6,2,30*
CC(C)C[C@H](N)c1nnc(SCC(=O)Nc2ccc(Br)cc2)o1,2,.,.,.,.,.
O=c1cc(N2CCN(c3ccc(F)cc3)CC2)[nH]c(=O)n1C1CCCCC1,-4,-11,3,2,2,27*
COc1ccc(C(=O)Nc2cc(OC)cc(OC)c2)cc1,9,-125,4,69*,0,10
O=C(Nc1ccccc1Br)C1CC(=O)N(c2ccc3c4c(cccc24)CC3)C1 (centres undefined),0,-1,-2,2,4,38*
Brc1ccc(N/N=C(/N=Nc2nn[nH]n2)c2ccccc2)cc1,10,58*,11,8,5,14
COc1ccccc1NC(=O)CCN1C(=O)C2C3CCC(C3)C2C1=O (centres undefined),-2,.,.,.,.,.
COc1ccccc1N1CCN(C(=O)c2oc3cc(C)cc(C)c3c2C)CC1,-5,-12,-4,-1,1,25*
CC(C)(C)c1ccc(S(=O)(=O)N2CCN(C(=O)C3CCC3)CC2)cc1,9,.,.,.,.,.
COc1ccc(-n2nnnc2/C=C\Nc2ccccc2C(=O)c2ccccc2)cc1,1,38,5,8,62*,21*
CCn1nc(C)c(C(=O)Nc2cc(Oc3ccc(Cl)cc3)cc([N+](=O)[O-])c2)c1C,-4,-2,-2,1,3,29*
SMILES,IEC-6 tox,APP transl inh,Ba/F3 V617F tox,BaF3 tox,bCat nuc transl,MT stabilizer
CC(C)CC(=O)NC(c1cccs1)c1ccc2cccnc2c1O (centres undefined),12,82*,65*,75*,0,6
COc1ccc(OCC(=O)Nc2ccc3c(c2)OCO3)cc1,0,.,.,.,.,.
COc1cccc(/C=N/Nc2ncnc(Cl)c2N)c1O,-1,78*,8,11,-1,3
CCOC(=O)COc1cccc2c(=O)n(CC(=O)NCc3ccc4c(c3)OCO4)ccc12,1,-17,-3,1,64*,19*
Clc1cncc(Cl)c1N/N=C/c1ccncc1,-6,-2,-1,6,-2,3
CC(=O)Nc1ccc(Nc2nc(-c3cc4ccccc4oc3=O)cs2)cc1,4,.,.,.,.,.
CCC(C)(C)NC(=O)C(c1ccc(OC)cc1)N(C(=O)CCC(=O)Nc1cc(C)on1)c1cc(OC)ccc1OC (centres undefined),-3,.,.,.,.,.
CCN(CC)C(=S)Nc1ccc(OC)cc1,-6,4,-4,1,-1,2
Cn1cc(CCC(=O)N2CCCC(N3CCN(c4ccccc4F)CC3)C2)cn1 (centres undefined),4,.,.,.,.,.
Cc1nc(SCC(=O)Nc2nc3ccccc3s2)c(C#N)c(C)c1C,5,64*,1,9,-2,3
Cn1c(COc2ccccc2O)[n+](C)c2ccccc21,6,.,.,.,.,.
O=C(CNc1ccccc1)N/N=C/c1ccc([N+](=O)[O-])cc1,0,7,2,8,0,2
CC1C/C(=C/c2ccncc2)C(=O)/C(=C/c2ccncc2)C1 (centres undefined),22,95*,15,-2,.,37*
CCNc1nc(OC)nc(SCC(=O)Nc2ccccc2)n1,0,-5,0,2,24,13*
CC1(C)COC(Cn2c3ccccc3c3ccccc32)O1 (centres undefined),11,.,2,0,1,.
CCCC(=O)NC(=S)Nc1cccc(-c2nc3ncccc3o2)c1,0,-20,-1,79*,3,5
O=C(Nc1ccc2c(c1)nc1n2CCN(C2CCCCC2)C1)NC1CCCCC1,1,-8,7,30*,-1,3
Cc1nc2ccc(NS(=O)(=O)c3c(C)c(C)cc(C)c3C)cc2s1,9,-16,1,8,2,44*
O=C(CSc1nc2ccccc2s1)N/N=C/c1ccc(C(=O)O)cc1,3,14,0,4,-5,1
Cc1cc[n+](CC(=O)c2ccccc2)c2ccccc12,2,-9,-3,10,-1,3
O=C(c1ccc(CS(=O)Cc2ccccc2Cl)o1)N1CCN(c2ccccn2)CC1 (centres undefined),0,.,.,.,.,.
CCC1=Nc2cc(C(=O)NCCCN3CCOCC3)ccc2Sc2ccccc21,5,.,.,.,.,.
CCC(C)c1ccc(NC(=O)N2CCN(C(=O)C3CCCO3)CC2)cc1 (centres undefined),-2,.,.,.,.,.
CCOC(=O)C1=C(N)n2c(s/c(=C\c3ccco3)c2=O)=C(C(=O)OCC)C1c1ccco1 (centres undefined),-2,-11,-2,1,55*,47*
N#CC1=C(N)Oc2cc(N)ccc2C1c1cccnc1 (centres undefined),-8,-17,0,0,0,24*
Cc1cc(/C=N/n2c(COc3ccccc3C)nc3ccccc3c2=O)c(O)c([N+](=O)[O-])c1,8,45*,4,9,3,8
COc1ccc(NC(=O)CCNC(=O)c2ccco2)cc1S(=O)(=O)N(C)C,0,.,.,.,.,.
CCC(C)NC(=S)Nc1ccc(C(=O)OC)cc1 (centres undefined),10,-26,7,50*,3,5
Cc1csc2ncc(C(=O)N3c4ccccc4CC3C)c(=O)n12 (centres undefined),4,-2,-2,39*,-1,7
CCN(CC(=O)NCc1ccc(F)cc1)C(=O)/C=C/c1ccc(S(=O)(=O)N(CC)CC)cc1,13,.,.,.,.,.
